In ChEMBL document CHEMBL3352407, “Griseorhodins D-F, neuroactive intermediates and end products of post-PKS tailoring modification in Griseorhodin biosynthesis” (J Nat Prod, 2014):
The source made the active and inactive calls. The calls are words filed in the database; no cut-off is given here.

What was measured:
DRG neuron [1] = assay: Increase in Ca2+ uptake in mouse DRG neurons at 10 ug/ml by Fura-2 dye-based fluorescence microscopy in presence of KCl relative to control; type: functional
Procedure, shortened: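 Mouse DRG cells plated in medium with additives and loaded with the Ca2+ dye Fura-2 AM. Compound applied at 10 μg/mL, then 25 mM KCl added. Ca2+ influx compared with control cells in the same well.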

DRG neuron [2] = assay: Induction of depolarization of mouse DRG neurons at 10 ug/ml by Fura-2 dye-based fluorescence microscopy; type: functional
Procedure, shortened: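 Dorsal root ganglion cells were taken from mice, plated in medium with additives and loaded with Fura-2 AM. Intracellular Ca2+ was followed as the read-out while compound was applied at 10 μg/mL. This was followed by 25 mM KCl, with responses compared against control cells in the same well.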

CC(=O)Cc1cc2c(c(O)c1C(=O)O)-c1cc3c(c(O)c1CC2)C(=O)c1c(O)cc(O)cc1[C@H]3[C@H]1c2cc(O)cc(O)c2C(=O)c2c1cc1c(c2O)CCc2cc(CC(C)=O)c(C(=O)O)c(O)c2-1 (stereo in doubt; 1b)
Activity (DRG neuron [1]): Active
Activity (DRG neuron [2]): inactive
